Test results taken from ChEMBL document CHEMBL1151955, “Activation of PPARgamma by metabolites from the flowers of purple coneflower (Echinacea purpurea)” (J Nat Prod, 2009).
Active and inactive are the calls of the source. The rule behind the calls is not given here.

Key:
[1] = target: T1, Peroxisome proliferator-activated receptor gamma (Homo sapiens) (UniProt P37231); test: Agonist activity at human PPARgamma ligand binding domain expressed in MEF cells co-transfected with Gal4-responsive luciferase vector assessed as photinus/renilla luciferase activity at 40 uM by transactivation assay relative to control; format: cell-based
T1 sequence (whole entry): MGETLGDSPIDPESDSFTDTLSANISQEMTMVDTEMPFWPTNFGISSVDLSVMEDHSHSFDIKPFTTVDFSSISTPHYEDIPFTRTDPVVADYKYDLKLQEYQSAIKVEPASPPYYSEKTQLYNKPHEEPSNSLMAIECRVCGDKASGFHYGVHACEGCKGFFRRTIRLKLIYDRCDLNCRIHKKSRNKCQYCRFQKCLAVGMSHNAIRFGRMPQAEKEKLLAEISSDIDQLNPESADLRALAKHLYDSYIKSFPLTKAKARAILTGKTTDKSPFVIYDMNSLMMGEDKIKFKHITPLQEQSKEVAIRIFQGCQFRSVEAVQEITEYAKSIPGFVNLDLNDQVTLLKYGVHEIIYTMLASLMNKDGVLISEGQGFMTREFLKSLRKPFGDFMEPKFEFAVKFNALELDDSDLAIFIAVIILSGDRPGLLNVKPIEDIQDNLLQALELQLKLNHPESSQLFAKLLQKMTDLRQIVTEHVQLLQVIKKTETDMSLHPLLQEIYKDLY
Summary of the method: (§1)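 Mouse embryonic fibroblasts were transiently transfected at 50-70% confluence. Each well got 2.5 ng pRL-CMV Renilla vector, 30 ng Gal4-responsive luciferase reporter and 15 ng pM-hPPARγ-LBD. Medium was changed at 6 h to DMEM with vehicle (0.1% DMSO), 1 µM rosiglitazone or compound. Cells were lysed 18 h post-transfection for dual luciferase. Photinus was normalized to Renilla and expressed as fold over vehicle. Triplicates, each read in duplicate.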

[2] = tested on: 3T3-L1; test: Increase in insulin-stimulated [14C]2-deoxy-D-glucose uptake in mouse 3T3L1 cells after 48 hrs by scintillation counting; format: functional, cell-based
Summary of the method: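 MDI-differentiated 3T3-L1 adipocytes were treated with compound or 1 µM rosiglitazone from day 8 for 48 h, then serum-starved 2 h at 37 °C. Cells were incubated in KRHB pH 7.4 for 30 min, insulin was added for 15 min, then [14C]2-deoxy-D-glucose at 1.0 mM final glucose for 15 min. Background came from 20 µM cytochalasin B wells. Scintillation counting, 8 wells per condition, mean ± SEM.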

[3] = tested on: 3T3-L1; test: Induction of adipocytes differentiation in mouse 3T3L1 cells at > 200 uM treated after 48 hrs postconfluence measured after 8 days using DEX protocol; format: functional, cell-based
Summary of the method: (§2)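 3T3-L1 cells were grown in DMEM with 10% calf serum. Two days postconfluence (day 0) they were induced in DMEM/10% FBS with compound plus 1 µM dexamethasone, then refed at 48 h with compound. From day 4 medium was DMEM/10% FBS, changed every second day. At day 8 cells were formaldehyde-fixed and stained for triacylglycerol with Oil Red O. Triplicate, three concentrations.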

[4] = tested on: 3T3-L1; test: Induction of adipocytes differentiation in mouse 3T3L1 cells at > 200 uM treated after 48 hrs postconfluence measured after 8 days using MDI protocol; format: functional, cell-based
Summary of the method: (§3)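 3T3-L1 cells were induced two days postconfluence in DMEM/10% FBS with compound plus 1 µM dexamethasone, 0.5 mM isobutylmethylxanthine and 1 µg/mL insulin. At 48 h they were refed with compound and 1 µg/mL insulin. From day 4 medium was DMEM/10% FBS, changed every second day. At day 8 cells were formaldehyde-fixed and stained with Oil Red O. Triplicate, three concentrations.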

[5] = target: T1, Peroxisome proliferator-activated receptor gamma (Homo sapiens); test: Agonist activity at human PPARgamma ligand binding domain expressed in MEF cells co-transfected with Gal4-responsive luciferase vector assessed as photinus/renilla luciferase activity at 30 uM by transactivation assay relative to control; format: cell-based; summary of the method: as §1
[6] = tested on: MEF; test: Apparent cytotoxicity against MEF at 100 uM; format: cell-based; conditions: mouse
[7] = target: T1, Peroxisome proliferator-activated receptor gamma (Homo sapiens); test: Agonist activity at human PPARgamma ligand binding domain expressed in MEF cells co-transfected with Gal4-responsive luciferase vector assessed as photinus/renilla luciferase activity at 100 uM by transactivation assay relative to control; format: cell-based; summary of the method: as §1
[8] = target: T1, Peroxisome proliferator-activated receptor gamma (Homo sapiens); test: Agonist activity at human PPARgamma ligand binding domain expressed in MEF cells co-transfected with Gal4-responsive luciferase vector assessed as photinus/renilla luciferase activity at 80 uM by transactivation assay relative to control; format: cell-based; summary of the method: as §1
[9] = tested on: 3T3-L1; test: Induction of adipocytes differentiation in mouse 3T3L1 cells treated after 48 hrs postconfluence measured after 8 days using MDI protocol; format: functional, cell-based; summary of the method: as §3
[10] = tested on: 3T3-L1; test: Induction of adipocytes differentiation in mouse 3T3L1 cells treated after 48 hrs postconfluence measured after 8 days using DEX protocol; format: functional, cell-based; summary of the method: as §2

Question: With `CC/C=C\C/C=C\C/C=C\CCCCCCCC(=O)O` as the molecule, how does the fold change (FC) [1] read?
Answer: 10

Question: For `C/C=C/C=C\C/C=C\CCCCC/C=C/C(=O)NCC(C)C`, which Activity [2] is on record?
Answer: Dose-dependent effect

Question: What about the Activity [3] of the same molecule?
Answer: inactive

Question: And the Activity [4]?
Answer: inactive

Question: And the fold change (FC) [5]?
Answer: 10

Question: What about the Activity [6] of the same molecule?
Answer: Toxic

Question: For `CCCCCC/C=C\CCCCCCCC(=O)O`, which fold change (FC) [1] is on record?
Answer: 10

Question: Which fold change (FC) [7] does the source give for `C/C=C/C=C\CC/C=C/C=C/C(=O)NCC(C)C` here?
Answer: 2

Question: Which fold change (FC) [1] does the source give for `CCCCC/C=C\C/C=C\CCCCCCCC(=O)O` here?
Answer: 10

Question: Which fold change (FC) [7] does the source give for `C/C=C\C=C/CC/C=C/C=C/C(=O)NCC(C)C` here?
Answer: 2

Question: `C/C=C\C#CCC/C=C\C=C\C(=O)NCC(C)C` was tested. Which fold change (FC) [7] did it give?
Answer: 2

Question: How did the fold change (FC) [8] turn out when `CCCCCCC/C=C/C=C/C(=O)NCC(C)C` was run?
Answer: 4

Question: What about the Activity [9] of the same molecule?
Answer: Active

Question: And the Activity [10]?
Answer: Active

Question: And the Activity [6]?
Answer: Toxic
